Results taken from ChEMBL document CHEMBL1221266, “Synthesis and SAR of novel, 4-(phenylsulfamoyl)phenylacetamide mGlu4 positive allosteric modulators (PAMs) identified by functional high-throughput screening (HTS)” (Bioorg Med Chem Lett, 2010).

Key:
[1] = biological target: T1, Metabotropic glutamate receptor 4 (Homo sapiens, UniProt Q14833); experiment: Positive allosteric modulation of human mGlu4 receptor expressed in CHO cells assessed as potentiation of glutamate-induced calcium mobilization relative to PHCCC; type: functional, cell-based
How it was run: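 Human mGlu4/Gqi5 CHO cells with an EC20 concentration of glutamate; compounds tested in 1:3 serial dilutions from 30 μM, in triplicate on one day. The maximal response elicited by each compound was divided by the response to the control PAM PHCCC measured on the same day.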

[2] = biological target: T1, Metabotropic glutamate receptor 4; experiment: Positive allosteric modulation of human mGlu4 receptor expressed in CHO cells assessed as potentiation of glutamate-induced calcium mobilization at > 30 uM; type: functional, cell-based
[3] = biological target: T1, Metabotropic glutamate receptor 4; experiment: Positive allosteric modulation of human mGlu4 receptor expressed in CHO cells assessed as potentiation of glutamate-induced calcium mobilization; type: functional, cell-based
How it was run: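 Human mGlu4 co-expressed with the chimeric G protein Gqi5 in CHO cells. Compounds were tested in the presence of an EC20 glutamate concentration as 1:3 serial dilutions starting at 30 μM. Values are the mean of triplicates run on one day. For % PHCCC, each compound's maximal response was divided by the response to the control PAM PHCCC measured that same day.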

[4] = Metabolic stability in rat liver microsomes assessed as compound remaining after 60 mins; type: ADME, Microsome; conditions: read-out: Stability
[5] = Fraction unbound in rat plasma; type: ADME, cell-free
[6] = Metabolic stability in human liver microsomes assessed as compound remaining after 60 mins; type: ADME, Microsome; conditions: read-out: Stability
[7] = species on record: Homo sapiens; experiment: Fraction unbound in human plasma

T1 sequence (Q14833 whole entry): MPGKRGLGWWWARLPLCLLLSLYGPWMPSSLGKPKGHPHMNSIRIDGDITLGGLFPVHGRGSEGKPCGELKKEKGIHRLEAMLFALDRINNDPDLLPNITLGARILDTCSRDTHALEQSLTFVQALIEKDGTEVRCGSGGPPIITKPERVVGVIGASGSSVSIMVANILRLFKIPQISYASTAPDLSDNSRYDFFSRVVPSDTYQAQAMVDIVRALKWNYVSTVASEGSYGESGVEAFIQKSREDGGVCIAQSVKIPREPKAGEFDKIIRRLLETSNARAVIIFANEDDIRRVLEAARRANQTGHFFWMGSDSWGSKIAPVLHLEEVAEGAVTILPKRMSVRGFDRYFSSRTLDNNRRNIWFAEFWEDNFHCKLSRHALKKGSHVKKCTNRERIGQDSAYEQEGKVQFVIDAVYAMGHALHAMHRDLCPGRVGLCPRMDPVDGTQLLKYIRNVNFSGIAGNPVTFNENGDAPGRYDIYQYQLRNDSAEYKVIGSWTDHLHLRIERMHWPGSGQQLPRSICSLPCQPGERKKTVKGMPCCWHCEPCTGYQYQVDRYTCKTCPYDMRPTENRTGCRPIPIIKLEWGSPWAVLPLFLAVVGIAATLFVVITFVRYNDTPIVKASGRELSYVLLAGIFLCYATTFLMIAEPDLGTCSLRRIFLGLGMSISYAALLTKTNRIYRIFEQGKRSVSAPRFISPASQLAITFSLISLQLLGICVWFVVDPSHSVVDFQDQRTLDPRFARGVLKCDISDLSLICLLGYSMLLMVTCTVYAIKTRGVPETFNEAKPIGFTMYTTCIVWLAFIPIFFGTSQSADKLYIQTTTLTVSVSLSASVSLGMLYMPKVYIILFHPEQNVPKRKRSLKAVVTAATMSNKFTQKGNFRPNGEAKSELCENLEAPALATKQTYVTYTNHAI

For `O=C(Nc1ccc(S(=O)(=O)N2CCCC2)cc1)c1ccccn1`, the Emax [1] was 15.4% and the EC50 [2] was “Not Active”.
`O=C(Nc1ccc(S(=O)(=O)Nc2cc(F)ccc2F)cc1)c1ccccn1` gave an EC50 [3] of 325 nM and an Emax [1] of 87.6%.
`O=C(Nc1ccc(S(=O)(=O)Nc2ccccc2Cl)cc1)c1ccccn1` showed a remaining at 1 h [4] of 0.02%, a fraction unbound [5] of 0.003 and a remaining at 1 h [6] of 0.02%. The EC50 [3] was 27 nM, the fraction unbound [7] was 0.001 and the Emax [1] was 88.2%.
For `CN(c1ccccc1Cl)S(=O)(=O)c1ccc(NC(=O)c2nccs2)cc1`, the remaining at 1 h [4] was 0.08%, the fraction unbound [5] was 0.37 and the remaining at 1 h [6] was 0.1%. It also gave an EC50 [3] of 686 nM, a fraction unbound [7] of 0.005 and an Emax [1] of 25.4%.
In the case of `O=C(Nc1ccc(S(=O)(=O)Cc2ccccc2Cl)cc1)c1ccccn1`, the Emax [1] is reported as 46.3%.
In the case of `O=C(Nc1ccc(S(=O)(=O)NC2CC2)cc1)c1ccccn1`, the EC50 [3] is reported as over 10000 nM and the Emax [1] is reported as 23.7%.
Compound `COc1ccccc1NS(=O)(=O)c1ccc(NC(=O)c2ccccn2)cc1OC` has a remaining at 1 h [4] of 0.05%, a fraction unbound [5] of 0.127 and a remaining at 1 h [6] of 1.3%. It also gave an EC50 [3] of 132 nM, a fraction unbound [7] of 0.003 and an Emax [1] of 112%.
For `O=C(Nc1ccc(S(=O)(=O)N2CCc3ccccc32)cc1)c1ccccn1`, the Emax [1] was 12% and the EC50 [2] was “Not Active”.
Work on `O=C(Nc1ccc(S(=O)(=O)Nc2ccccc2Cl)cc1)c1nccs1` yielded a remaining at 1 h [4] of 1.2%, a fraction unbound [5] of 0.001 and a remaining at 1 h [6] of 0.84%. For the same compound, the EC50 [3] was 77.4 nM, the fraction unbound [7] was 0.001 and the Emax [1] was 79.4%.
For `O=C(Nc1ccc(Cl)c(S(=O)(=O)Nc2ccccc2Cl)c1)c1ccccn1`, the remaining at 1 h [4] was 0.05%, the remaining at 1 h [6] was 11.9% and the EC50 [3] was 731 nM. The Emax [1] was 54.9%.
`O=C(Nc1ccc(S(=O)(=O)Nc2ccccc2F)cc1)c1ccccn1` showed an EC50 [3] of 206 nM and an Emax [1] of 91.7%.
`CN(c1ccccc1Cl)S(=O)(=O)c1ccc(NC(=O)c2ccncn2)cc1` showed a remaining at 1 h [4] of 3.3%, a fraction unbound [5] of 0.027 and a remaining at 1 h [6] of 2.5%. For the same compound, the EC50 [3] was 990 nM, the fraction unbound [7] was 0.017 and the Emax [1] was 31.1%.
With `O=C(Nc1ccc(S(=O)(=O)NC2CCC2)cc1)c1ccccn1` the EC50 [3] was over 5000 nM and the Emax [1] was 64.4%.
In the case of `O=C(Nc1ccc(S(=O)(=O)Nc2ccc(F)c(Cl)c2)cc1)c1ccccn1`, the Emax [1] is reported as 19.8% and the EC50 [2] is reported as “Not Active”.
In the case of `COc1cccc(C(=O)Nc2ccc(S(=O)(=O)Nc3ccccc3Cl)cc2)n1`, the Emax [1] is reported as 8.6% and the EC50 [2] is reported as “Not Active”.
With `O=C(Nc1ccc(S(=O)(=O)Nc2ccc(Cl)c(C(F)(F)F)c2)cc1)c1ccccn1` the Emax [1] was 19.5% and the EC50 [2] was “Not Active”.
With `Cc1cc(C)c(NS(=O)(=O)c2ccc(NC(=O)c3ccco3)cc2)c(C)c1` the remaining at 1 h [4] was 93.3%, the fraction unbound [5] was 0.082 and the EC50 [3] was 5960 nM. It also gave a fraction unbound [7] of 0.022 and an Emax [1] of 52%.
With `O=C(Nc1ccc(S(=O)(=O)Nc2ccccc2Cl)cc1Cl)c1ccccn1` the Emax [1] was 8.1% and the EC50 [2] was “Not Active”.
In the case of `COCCNS(=O)(=O)c1ccc(NC(=O)c2ccccn2)cc1`, the EC50 [3] is reported as over 10000 nM and the Emax [1] is reported as 22.1%.
With `Cc1cc(C)c(NS(=O)(=O)c2ccc(NC(=O)c3ccccn3)cc2)c(C)c1` the remaining at 1 h [4] was 25.8%, the fraction unbound [5] was 0.003 and the EC50 [3] was 159 nM. The fraction unbound [7] was 0.001 and the Emax [1] was 60.5%.
With `CC1CCN(S(=O)(=O)c2ccc(NC(=O)c3ccccn3)cc2)CC1` the EC50 [3] was 372 nM and the Emax [1] was 35.8%.
`O=C(Nc1ccc(S(=O)(=O)NCC2CC2)cc1)c1ccccn1` gave an EC50 [3] of over 5000 nM and an Emax [1] of 70.2%.
Work on `O=C(Nc1ccc(S(=O)(=O)NC2CCCCC2)cc1)c1ccccn1` yielded an EC50 [3] of 1030 nM and an Emax [1] of 63.1%.
Compound `O=C(Nc1ccc(S(=O)(=O)Nc2ccccc2Cl)cc1)c1ccsc1` has an EC50 [3] of 269 nM and an Emax [1] of 54.2%.
`O=C(Nc1ccc(CS(=O)(=O)c2ccccc2Cl)cc1)c1ccccn1` gave an EC50 [3] of 2170 nM and an Emax [1] of 46.5%.
For `O=C(Nc1ccc(S(=O)(=O)Nc2ccccc2)cc1)c1ccccn1`, the EC50 [3] was 177 nM and the Emax [1] was 69.2%.
With `O=C(Nc1ccc(S(=O)(=O)Nc2ccccc2Cl)c(Cl)c1)c1ccccn1` the remaining at 1 h [4] was 0.02%, the remaining at 1 h [6] was 0.63% and the EC50 [3] was 19.8 nM. The Emax [1] was 102%.
In the case of `O=C(Nc1ccc(S(=O)(=O)Nc2ccccc2Cl)cc1)c1ccncn1`, the EC50 [3] is reported as 478 nM and the Emax [1] is reported as 103%.
For `O=C(Nc1ccc(S(=O)(=O)Nc2ccccc2Cl)cc1)c1cccc(F)n1`, the EC50 [3] was 122 nM and the Emax [1] was 90%.
